In publication PMC3677216 (Bioorganic & medicinal chemistry letters, 2013):

Key:
HeLa cells = test: Cytotoxicity; assay type: cell-based
NCI-60 cell panel = test: NCI-60 cell panel, Sulforhodamine B assay; assay type: cell-based; conditions: NCI-60 panel
Summary of the method: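 NCI-60 panel screen. Viability read by Sulforhodamine B staining of total protein, a measure of cell number rather than metabolic activity. Values are GI50, defined from the change in cell counts relative to the starting number of cells. Some panel lines were not tested.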

MA9.3 AML cell line = test: Cytotoxicity in MA9.3 AML cells; assay type: cell-based, human; conditions: for therapeutic index: between MA9.3 AML cell line and non-cancerous human CD34+ blood stem/progenitor cells
[1] = test system: human CD34+ blood stem/progenitor cells; test: Cytotoxicity in normal CD34+ blood stem/progenitor cells; assay type: cell-based

CC(C)N(CCOc1ccc(O)cc1)c1ccccc1 [Compound 4]
decrease in potency relative to compound 2 (HeLa cells): 3 fold

Oc1ccc(OCCN(CCOc2ccc(O)cc2)c2ccccc2)cc1 [Compound 5]
potency relative to compound 3 (HeLa cells): potency doubled
range of distribution of GI50 values (NCI-60 cell panel): 55 fold

CN(CCCOc1ccc(O)cc1)c1ccccc1 [Compound 7]
range of distribution of GI50 values (NCI-60 cell panel): 53 fold

CN(C(=O)COc1ccc(O)cc1)c1ccccc1 [Compound 11]
potency / anticancer cell activity (in words) (HeLa cells): anticancer cell activity was eliminated

CCOc1ccc(O)cc1 [Compound 12]
potency / anticancer cell activity (in words) (HeLa cells): no potency

CN(CCCOc1ccccc1)c1ccccc1 [Compound 13]
potency / anticancer cell activity (in words) (HeLa cells): complete loss of potency

CN(CCCBr)c1ccccc1 [Compound 14]
potency / anticancer cell activity (in words) (HeLa cells): loss of potency

N.N.[Cl][Pt][Cl] [cisplatin]
IC50 (MA9.3 AML cell line; MA9.3 AML cells): 14 ± 0.7 µM
therapeutic index (MA9.3 AML cell line): 1.0 ± 0.2
IC50 [1]: 15 ± 2 µM

COc1cccc2c1C(=O)c1c(O)c3c(c(O)c1C2=O)C[C@@](O)(C(=O)CO)C[C@@H]3O[C@H]1C[C@H](N)[C@H](O)[C@H](C)O1 [doxorubicin]
therapeutic index (MA9.3 AML cell line): 0.9 ± 0.2
